Here are results for 24 compounds from ChEMBL document CHEMBL4342493, “Design and Optimization of 3'-(Imidazo[1,2-a]pyrazin-3-yl)-[1,1'-biphenyl]-3-carboxamides as Selective DDR1 Inhibitors” (ACS Med Chem Lett, 2020).

Where only a bound is given, the exact number is not on record here.

Assay [1] has as its target Mast/stem cell growth factor receptor Kit (Homo sapiens, UniProt P10721). The assay can be described thus: Inhibition of human recombinant His-tagged c-Kit cytoplasmic domain (544 to 976 residues) expressed in baculovirus expression system using Ser/Thr 6 peptide as substrate after 1 hr in presence of 300 uM ATP by FRET based Z'-LYTE assay.
In assay [2] the target is Epithelial discoidin domain-containing receptor 1 (Homo sapiens, UniProt Q08345). The assay can be described thus: Inhibition of recombinant human GST-tagged DDR1 catalytic domain (440 to 876 residues) expressed in baculovirus expression system using Fluorescein-poly GAT as substrate incubated for 1 hr in presence of ATP by LanthaScreen Eu kinase assay.
Epithelial discoidin domain-containing receptor 1, sequence (Q08345 whole entry, the tested form may be a part): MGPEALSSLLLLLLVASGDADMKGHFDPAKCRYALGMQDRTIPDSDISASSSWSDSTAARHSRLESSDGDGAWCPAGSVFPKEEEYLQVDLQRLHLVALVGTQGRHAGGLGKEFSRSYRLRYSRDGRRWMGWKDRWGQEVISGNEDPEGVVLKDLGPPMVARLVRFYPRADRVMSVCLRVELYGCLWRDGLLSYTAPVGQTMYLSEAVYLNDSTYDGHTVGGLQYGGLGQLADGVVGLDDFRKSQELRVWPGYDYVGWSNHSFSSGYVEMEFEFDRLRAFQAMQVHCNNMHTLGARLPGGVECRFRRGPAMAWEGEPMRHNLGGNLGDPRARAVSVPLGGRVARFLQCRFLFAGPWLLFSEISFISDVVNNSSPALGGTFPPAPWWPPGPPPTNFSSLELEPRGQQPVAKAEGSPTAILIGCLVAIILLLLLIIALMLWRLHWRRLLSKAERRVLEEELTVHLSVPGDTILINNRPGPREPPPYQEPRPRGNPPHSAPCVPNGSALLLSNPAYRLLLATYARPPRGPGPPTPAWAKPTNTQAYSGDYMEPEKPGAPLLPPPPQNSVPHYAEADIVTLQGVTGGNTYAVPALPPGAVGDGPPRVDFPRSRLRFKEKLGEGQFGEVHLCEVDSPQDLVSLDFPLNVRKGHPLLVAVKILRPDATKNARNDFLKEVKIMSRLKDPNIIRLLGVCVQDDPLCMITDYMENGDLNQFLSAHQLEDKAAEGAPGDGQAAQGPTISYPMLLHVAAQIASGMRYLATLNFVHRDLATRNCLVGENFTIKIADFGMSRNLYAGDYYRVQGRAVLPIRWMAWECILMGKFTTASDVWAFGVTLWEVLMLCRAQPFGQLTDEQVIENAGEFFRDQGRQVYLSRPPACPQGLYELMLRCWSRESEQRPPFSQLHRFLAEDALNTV
Assay [3] concerns the target Bcr/Abl fusion protein (Homo sapiens, UniProt P00519). Description: Inhibition of human recombinant full length His-tagged Bcr-Abl expressed in baculovirus expression system using tyrosine-2 peptide as substrate after 1 hr in presence of […] ATP by FRET based Z'-LYTE assay. Put shortly:
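FRET-based Z′-Lyte kinase assay for Bcr-Abl; IC50 values are means of three independent experiments, variations <20%.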

The target of assay [4] is T1, Discoidin domain-containing receptor 2 (Homo sapiens, UniProt Q16832).
T1 sequence (Q16832 whole entry): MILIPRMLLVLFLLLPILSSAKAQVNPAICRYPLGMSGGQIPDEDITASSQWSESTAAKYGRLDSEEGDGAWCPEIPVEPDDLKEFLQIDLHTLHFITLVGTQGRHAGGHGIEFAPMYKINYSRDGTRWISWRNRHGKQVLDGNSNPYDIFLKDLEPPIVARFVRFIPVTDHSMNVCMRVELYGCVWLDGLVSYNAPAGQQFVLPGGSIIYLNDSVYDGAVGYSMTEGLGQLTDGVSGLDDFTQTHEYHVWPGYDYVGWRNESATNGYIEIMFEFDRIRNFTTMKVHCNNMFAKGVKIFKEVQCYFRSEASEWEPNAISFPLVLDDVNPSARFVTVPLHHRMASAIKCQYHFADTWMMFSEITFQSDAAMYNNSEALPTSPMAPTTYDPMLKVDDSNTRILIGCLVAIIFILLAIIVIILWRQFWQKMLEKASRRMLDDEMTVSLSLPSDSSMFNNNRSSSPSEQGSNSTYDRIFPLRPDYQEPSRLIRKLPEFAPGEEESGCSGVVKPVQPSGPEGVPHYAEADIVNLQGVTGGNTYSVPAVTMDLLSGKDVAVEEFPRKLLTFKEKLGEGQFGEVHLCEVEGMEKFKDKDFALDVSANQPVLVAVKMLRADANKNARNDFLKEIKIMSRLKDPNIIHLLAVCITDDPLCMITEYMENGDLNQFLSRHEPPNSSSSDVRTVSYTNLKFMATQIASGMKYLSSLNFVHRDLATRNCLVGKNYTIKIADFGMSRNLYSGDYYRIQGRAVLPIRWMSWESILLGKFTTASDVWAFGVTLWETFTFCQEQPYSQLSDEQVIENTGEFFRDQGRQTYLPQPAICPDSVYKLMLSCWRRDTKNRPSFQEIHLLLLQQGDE
Description: Inhibition of recombinant human GST-tagged DDR2 cytoplasmic domain (427 to 855 residues) expressed in baculovirus expression system using Fluorescein-poly GAT as substrate incubated for 1 hr in presence of ATP by LanthaScreen Eu kinase assay. Put shortly:
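LanthaScreen Eu kinase assay for DDR2; IC50 values are means of three independent experiments, variations <20%.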

Mast/stem cell growth factor receptor Kit, sequence (P10721 whole entry, the tested form may be a part): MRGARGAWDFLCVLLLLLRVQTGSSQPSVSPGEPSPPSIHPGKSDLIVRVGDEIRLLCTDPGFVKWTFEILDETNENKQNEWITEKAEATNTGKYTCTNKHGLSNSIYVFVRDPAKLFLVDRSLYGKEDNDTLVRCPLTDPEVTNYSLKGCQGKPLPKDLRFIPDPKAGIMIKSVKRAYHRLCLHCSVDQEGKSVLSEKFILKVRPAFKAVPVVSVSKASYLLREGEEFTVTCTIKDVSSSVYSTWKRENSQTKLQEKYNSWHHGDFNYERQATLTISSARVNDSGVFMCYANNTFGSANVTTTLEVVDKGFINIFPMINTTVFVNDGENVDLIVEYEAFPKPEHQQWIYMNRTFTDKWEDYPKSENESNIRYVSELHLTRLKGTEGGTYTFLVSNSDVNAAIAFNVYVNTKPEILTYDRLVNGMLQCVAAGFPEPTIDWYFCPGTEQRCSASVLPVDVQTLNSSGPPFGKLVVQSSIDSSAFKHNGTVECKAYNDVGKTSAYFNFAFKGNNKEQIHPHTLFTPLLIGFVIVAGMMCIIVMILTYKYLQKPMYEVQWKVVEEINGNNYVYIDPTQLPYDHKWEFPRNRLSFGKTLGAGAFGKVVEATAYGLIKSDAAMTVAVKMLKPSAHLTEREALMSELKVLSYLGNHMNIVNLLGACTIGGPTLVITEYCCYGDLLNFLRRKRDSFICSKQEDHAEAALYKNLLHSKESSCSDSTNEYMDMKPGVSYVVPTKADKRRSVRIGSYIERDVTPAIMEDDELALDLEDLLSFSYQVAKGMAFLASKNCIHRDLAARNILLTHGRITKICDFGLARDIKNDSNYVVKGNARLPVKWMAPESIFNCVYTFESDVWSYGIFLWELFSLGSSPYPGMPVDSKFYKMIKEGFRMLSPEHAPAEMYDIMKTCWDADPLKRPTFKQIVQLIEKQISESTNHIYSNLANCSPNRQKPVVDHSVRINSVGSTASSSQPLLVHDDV
Bcr/Abl fusion protein, sequence (P00519 whole entry, the tested form may be a part): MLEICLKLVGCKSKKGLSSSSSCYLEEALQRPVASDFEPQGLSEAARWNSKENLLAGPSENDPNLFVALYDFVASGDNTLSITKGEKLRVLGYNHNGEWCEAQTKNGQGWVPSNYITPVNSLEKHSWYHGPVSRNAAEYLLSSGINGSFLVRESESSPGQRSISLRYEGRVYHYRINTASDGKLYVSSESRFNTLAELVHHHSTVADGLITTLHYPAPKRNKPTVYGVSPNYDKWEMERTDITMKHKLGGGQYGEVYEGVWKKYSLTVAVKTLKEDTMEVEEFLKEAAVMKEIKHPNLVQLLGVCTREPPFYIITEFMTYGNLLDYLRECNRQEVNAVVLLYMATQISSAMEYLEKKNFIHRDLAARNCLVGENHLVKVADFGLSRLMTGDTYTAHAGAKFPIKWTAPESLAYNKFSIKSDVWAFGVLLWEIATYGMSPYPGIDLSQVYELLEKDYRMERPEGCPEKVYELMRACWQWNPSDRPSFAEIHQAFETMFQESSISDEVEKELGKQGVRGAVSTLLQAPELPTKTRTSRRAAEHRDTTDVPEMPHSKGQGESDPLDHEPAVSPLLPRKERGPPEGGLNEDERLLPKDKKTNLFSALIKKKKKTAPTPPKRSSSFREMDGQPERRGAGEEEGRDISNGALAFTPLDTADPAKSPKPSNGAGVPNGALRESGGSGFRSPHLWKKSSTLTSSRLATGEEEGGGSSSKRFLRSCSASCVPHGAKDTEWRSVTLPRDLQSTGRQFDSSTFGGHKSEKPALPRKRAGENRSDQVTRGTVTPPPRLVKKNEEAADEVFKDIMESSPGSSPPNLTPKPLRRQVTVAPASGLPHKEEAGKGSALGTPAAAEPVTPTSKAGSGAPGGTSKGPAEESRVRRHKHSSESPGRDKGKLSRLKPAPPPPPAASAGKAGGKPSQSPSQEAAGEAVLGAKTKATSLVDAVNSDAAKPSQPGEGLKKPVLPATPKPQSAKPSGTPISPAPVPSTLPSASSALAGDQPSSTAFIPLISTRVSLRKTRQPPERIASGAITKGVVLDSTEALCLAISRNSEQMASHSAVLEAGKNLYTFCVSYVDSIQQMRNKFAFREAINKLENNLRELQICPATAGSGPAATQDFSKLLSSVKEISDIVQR
Bcr/Abl fusion protein, sequence (P11274 whole entry, further chain, the tested form may be a part): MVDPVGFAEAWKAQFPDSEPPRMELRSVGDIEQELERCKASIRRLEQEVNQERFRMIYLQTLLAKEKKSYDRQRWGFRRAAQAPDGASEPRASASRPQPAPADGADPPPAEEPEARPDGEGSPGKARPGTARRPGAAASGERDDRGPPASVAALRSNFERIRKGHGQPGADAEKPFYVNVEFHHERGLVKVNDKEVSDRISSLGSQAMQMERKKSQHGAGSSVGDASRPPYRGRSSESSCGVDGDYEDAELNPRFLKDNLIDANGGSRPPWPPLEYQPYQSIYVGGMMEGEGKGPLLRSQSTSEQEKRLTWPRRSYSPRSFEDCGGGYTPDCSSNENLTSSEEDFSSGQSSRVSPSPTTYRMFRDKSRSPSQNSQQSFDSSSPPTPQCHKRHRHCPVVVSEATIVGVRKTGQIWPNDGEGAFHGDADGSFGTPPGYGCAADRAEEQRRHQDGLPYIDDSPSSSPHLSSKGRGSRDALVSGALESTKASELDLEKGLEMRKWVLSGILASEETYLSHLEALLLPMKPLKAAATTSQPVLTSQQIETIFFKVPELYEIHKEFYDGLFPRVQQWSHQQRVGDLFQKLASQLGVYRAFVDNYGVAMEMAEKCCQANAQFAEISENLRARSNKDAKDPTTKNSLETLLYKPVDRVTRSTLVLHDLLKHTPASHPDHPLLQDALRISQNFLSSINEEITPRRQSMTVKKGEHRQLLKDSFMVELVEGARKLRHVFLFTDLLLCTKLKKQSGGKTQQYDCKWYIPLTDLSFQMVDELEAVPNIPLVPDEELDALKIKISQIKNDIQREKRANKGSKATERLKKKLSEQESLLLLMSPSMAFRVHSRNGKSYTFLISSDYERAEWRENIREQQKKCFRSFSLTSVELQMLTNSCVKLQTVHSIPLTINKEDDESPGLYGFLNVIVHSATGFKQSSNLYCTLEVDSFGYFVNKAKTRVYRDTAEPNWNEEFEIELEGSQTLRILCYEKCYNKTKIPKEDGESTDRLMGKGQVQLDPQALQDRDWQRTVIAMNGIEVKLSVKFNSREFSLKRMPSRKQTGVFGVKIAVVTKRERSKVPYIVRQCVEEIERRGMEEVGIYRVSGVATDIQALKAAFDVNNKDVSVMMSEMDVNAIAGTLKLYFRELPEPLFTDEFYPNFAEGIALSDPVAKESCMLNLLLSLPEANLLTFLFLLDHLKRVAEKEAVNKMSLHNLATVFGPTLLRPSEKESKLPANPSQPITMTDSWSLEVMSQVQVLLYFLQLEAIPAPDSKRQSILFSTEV

As to `CCc1ccc(C(=O)Nc2cc(CN3CCN(C)CC3)cc(C(F)(F)F)c2)cc1C#Cc1cnc2ccnn2c1`, in assay [1], the concentration for half-maximal inhibition (IC50) was above 10 µM.
For the compound `CCc1ccc(C(=O)Nc2cccc(C(F)(F)F)c2)cc1-c1cccc(-c2cnc3cnccn23)c1`, the IC50 was found to be 0.0104 µM in assay [2], 2.92 µM in assay [1], 2.22 µM in assay [3] and 0.725 µM in assay [4].
For the compound `CCc1ccc(C(=O)Nc2cc(C(F)(F)F)ccc2F)cc1-c1cc(C)cc(-c2cnc3cnccn23)c1`, the IC50 in assay [2] is 0.0365 µM; in assay [1] it was above 10 µM; in assay [3] it was above 10 µM; in assay [4], above 5 µM.
Turning to `CCc1ccc(C(=O)Nc2cccc(C(F)(F)F)c2)cc1-c1cc(Cl)cc(-c2cnc3cnccn23)c1`, the IC50 in assay [2] was 0.0213 µM; in assay [1], 8.41 µM; in assay [3], above 10 µM; in assay [4], 1.08 µM.
Turning to `CCc1ccc(C(=O)Nc2ccccc2)cc1-c1cccc(-c2cnc3cnccn23)c1`, the half-inhibitory concentration (IC50) is 4.85 µM in assay [2], 8.99 µM in assay [1], 5.12 µM in assay [3] and above 10 µM in assay [4].
Turning to `CCc1ccc(C(=O)Nc2cccc(CN3CCN(C)CC3)c2)cc1-c1cccc(-c2cnc3cnccn23)c1`, the half-inhibitory concentration (IC50) in assay [2] is 0.357 µM; in assay [1] it was 4.93 µM; in assay [3], 0.989 µM; in assay [4] it was above 10 µM.
As for `CCc1ccc(C(=O)Nc2cc(CN3CCN(C)CC3)cc(C(F)(F)F)c2)cc1-c1cccc(-c2cnc3ccnn3c2)c1`, the IC50 is 0.359 µM in assay [2], above 10 µM in assay [1], above 10 µM in assay [3] and 0.197 µM in assay [4].
Turning to `CCc1ccc(C(=O)Nc2cccc(C(F)(F)F)c2)cc1-c1cc(F)cc(-c2cnc3cnccn23)c1`, the half-inhibitory concentration (IC50) amounted to 0.0303 µM in assay [2], 6.59 µM in assay [1], 5.34 µM in assay [3] and 1.33 µM in assay [4].
Turning to `Cc1ccc(C(=O)Nc2cccc(C(F)(F)F)c2)cc1-c1cccc(-c2cnc3cnccn23)c1`, the IC50 stood at 0.0092 µM in assay [2], 0.0724 µM in assay [1], 0.237 µM in assay [3] and 0.135 µM in assay [4].
As to `CCc1ccc(C(=O)Nc2cccc(C(F)(F)F)c2)cc1-c1cc(-c2cnc3cnccn23)cc(C(C)C)c1`, the IC50 is 0.0669 µM in assay [2], above 10 µM in assay [1], above 10 µM in assay [3] and 2.63 µM in assay [4].
In the case of `CCc1ccc(C(=O)Nc2cccc(C(F)(F)F)c2F)cc1-c1cc(C)cc(-c2cnc3cnccn23)c1`, the half-inhibitory concentration (IC50) in assay [2] was 0.0738 µM; in assay [1], above 10 µM; in assay [3], above 10 µM; in assay [4], above 5 µM.
In the case of `CCc1ccc(C(=O)Nc2cccc(C(F)(F)F)c2)cc1-c1cc(-c2cnc3cnccn23)cc(C(C)(C)C)c1`, the IC50 in assay [2] was 0.092 µM; in assay [1], above 10 µM; in assay [3], above 10 µM; in assay [4] it was above 10 µM.
For the compound `CCc1ccc(C(=O)Nc2cc(CN3CCN(C)CC3)cc(C(F)(F)F)c2)cc1-c1cccc(-c2cnc3cnccn23)c1`, the IC50 in assay [2] was 0.0087 to 0.0096 µM; in assay [1], 0.62 µM; in assay [3] it was 0.437 µM; in assay [4], 0.0661 µM.
Take `CCc1ccc(C(=O)Nc2cccc(C(F)(F)F)c2)cc1-c1cc(-c2cnc3cnccn23)ccc1C`: the IC50 was 0.0637 µM in assay [2], above 10 µM in assay [1], 1.45 µM in assay [3] and 0.61 µM in assay [4].
Take `CCc1ccc(C(=O)Nc2cccc(C(F)(F)F)c2)cc1-c1ccc(C)c(-c2cnc3cnccn23)c1`: the IC50 in assay [2] is 0.108 µM; in assay [1], above 10 µM; in assay [3], above 10 µM; in assay [4] it was above 10 µM.
As for `CCc1ccc(C(=O)Nc2ccc(C(F)(F)F)cc2)cc1-c1cccc(-c2cnc3cnccn23)c1`, the IC50 in assay [2] is 1.3 µM; in assay [1], 3.98 µM; in assay [3] it was 4.99 µM; in assay [4], above 10 µM.
For `CCc1ccc(C(=O)Nc2cccc(C(F)(F)F)c2)cc1-c1cc(C#N)cc(-c2cnc3cnccn23)c1`, the IC50 in assay [2] came out at 0.0156 µM; in assay [1], 3.72 µM; in assay [3], 5.64 µM; in assay [4] it was 0.947 µM.
For `CCc1ccc(C(=O)Nc2cccc(C(F)(F)F)c2)cc1-c1cccc(-c2cnc3cnccn23)c1C` the same measures were 0.0301 µM, 5.98 µM, 1.81 µM and 0.663 µM.
As for `CCc1ccc(C(=O)Nc2ccccc2C(F)(F)F)cc1-c1cccc(-c2cnc3cnccn23)c1`, the IC50 was 4.88 µM in assay [2], above 10 µM in assay [1], above 10 µM in assay [3] and above 10 µM in assay [4].
For the compound `CCc1ccc(C(=O)Nc2ccc(F)c(C(F)(F)F)c2)cc1-c1cc(C)cc(-c2cnc3cnccn23)c1`, the half-inhibitory concentration (IC50) was 0.0556 µM in assay [2], above 10 µM in assay [1], above 10 µM in assay [3] and above 5 µM in assay [4].
In the case of `CCc1ccc(C(=O)Nc2cccc(C(F)(F)F)c2)cc1-c1cc(C)cc(-c2cnc3cnccn23)c1`, the IC50 is 0.0225 µM in assay [2], above 10 µM in assay [1], above 10 µM in assay [3] and 1.73 µM in assay [4].
For `CCc1cc(-c2cc(C(=O)Nc3cccc(C(F)(F)F)c3)ccc2CC)cc(-c2cnc3cnccn23)c1`, the 50% inhibitory concentration (IC50) in assay [2] is 0.0423 µM; in assay [1] it was above 10 µM; in assay [3] it was above 10 µM; in assay [4], 3.23 µM.
Turning to `CCc1ccc(C(=O)Nc2cccc(C(F)(F)F)c2)cc1-c1cc(OC)cc(-c2cnc3cnccn23)c1`, the IC50 is 0.0165 µM in assay [2], 4.99 µM in assay [1], 3.7 µM in assay [3] and 1.02 µM in assay [4].
On to `CC(C)c1ccc(C(=O)Nc2cccc(C(F)(F)F)c2)cc1-c1cccc(-c2cnc3cnccn23)c1`, for which the IC50 in assay [2] is 1.26 µM; in assay [1], 1.69 µM; in assay [3] it was above 10 µM; in assay [4], above 10 µM.
